Calls of active or inactive are those of the source. The rule behind the calls is not given here.
Key:
[1] = Half life in rat at 1 mg/kg, iv; assay type: ADME, organism-based; conditions: in vivo
[2] = Tmax in rat at 3 mg/kg, po; assay type: ADME, organism-based; conditions: in vivo
[3] = AUC in rat at 1 mg/kg, iv; assay type: ADME, organism-based; conditions: in vivo
Rattus norvegicus [4] = assay: Toxicity in Wistar rat model of atypical antipsychotic quetiapine-induced weight gain assessed as effect on food intake at 10 mg/kg, po for 14 days; assay type: organism-based; conditions: in vivo, 336 h
How it was run: (§1)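 Prophylactic protocol in lean female Wistar rats (n = 9−10 per group). A dose response of test compound was given orally together with quetiapine at a fixed 10 mg/kg, concurrently for 14 days.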

[5] = Cmax in rat at 3 mg/kg, po; assay type: ADME, organism-based; set-up: dose 3 mg/kg, route oral; conditions: in vivo
[6] = Volume of distribution at steady state in rat at 1 mg/kg, iv; assay type: ADME, organism-based; conditions: in vivo, read-out: Vdss
Syrian golden hamster = assay: Increase in HDL level in high fat and high cholesterol diet fed Syrian golden hamster at 30 mg/kg, po qd for 14 days; assay type: functional, Mesocricetus auratus
How it was run: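 Groups of Syrian golden hamsters (n = 6) kept on a high fat, high cholesterol diet for 14 days, dosed orally at 30 mg/kg once daily. Plasma HDL and LDL compared against untreated HFHC controls; mean with standard errors.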

[7] = Half life in rat at 3 mg/kg, po; assay type: ADME, organism-based; conditions: in vivo
[8] = Clearance in rat at 1 mg/kg, iv; assay type: ADME, organism-based; conditions: in vivo
[9] = Oral bioavailability in rat at 3 mg/kg; assay type: ADME, organism-based; conditions: in vivo
[10] = AUC in rat at 3 mg/kg, po; assay type: ADME, organism-based; conditions: in vivo
Rattus norvegicus [11] = assay: Prevention of atypical antipsychotic quetiapine associated weight gain in Wistar rat at 10 mg/kg, po for 14 days; assay type: functional, organism-based; how it was run: as §1

half-life [1]: 3.96 h
Tmax [2]: 4 h
AUC [3]: 315 ng·h/mL
Cmax [5]: 63.3 ng/mL
Vd [6]: 13.8 L/kg
half-life [7]: 3.31 h
clearance [8]: 58.2 mL/min/kg
bioavailability [9]: 51.9%
AUC [10]: 488 ng·h/mL
Compound: COc1cc(F)ccc1-c1c(CN(C)Cc2ccccc2)[nH]c2c(NS(C)(=O)=O)cc(C(C)C)cc12
Activity (Rattus norvegicus [4]): Non-toxic
Activity (Syrian golden hamster): 73%
inhibition (Rattus norvegicus [11]): Active
